The text below walks through data of ChEMBL document CHEMBL3877285, “Design of a doxorubicin-peptidomimetic conjugate that targets HER2-positive cancer cells” (Eur J Med Chem, 2017).

The nature of data set [1]: Antiproliferative activity against human SKBR3 cells after 24 hrs by CellTiter-Glo assay. Type of data set: functional, cell-based. The note with it: SK-BR-3, 24 h. An outline of the steps:
(§1)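 10,000 cells per well, plated the day before treatment. Triplicate wells got serially diluted drug (0.001 to 100 μM) in serum-free medium at 37 °C. 1% SDS and 1% DMSO served as controls. After a PBS wash, CellTiter-Glo was added for about 20 min and luminescence read. IC50 came from the dose-response curve. Each experiment was run three times (SD).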

Data set [2] in a line: Cell cycle arrest in human BT474 cells assessed as S phase accumulation at 1 uM incubated for 1 hr followed by 24 hrs incubation in drug free medium by propidium iodide staining based flow cytometry (reference value: 8.4 to 13.6%). In kind it is functional. The note with it: BT-474. An outline of the steps: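 About 2 × 10⁵ BT-474 cells exposed 1 h, then 24 h in drug-free, serum-free medium. Cells were fixed in 70% ethanol for 2 h at −20 °C, then stained with 100 μg/mL RNase plus 40 μg/mL propidium iodide for 30 min at 4 °C. DNA content was read by FACS (10,000 events). Triplicate.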
For orientation: Flow cytometry measures light scatter and fluorescence of single cells or particles in a stream.

Data set [3] can be described thus: Antiproliferative activity against human MCF10A cells after 72 hrs by CellTiter-Glo assay. Type of data set: cell-based. To be noted: MCF-10A. An outline of the steps: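 Cells were kept at 37 °C, 5% CO2. Media: RPMI-1640 (BT-474, MCF-7), EMEM (Calu-3), McCoy's (SKBR-3), DMEM (MCF-10A), each with 10% FBS, 1% pen-strep and 1% insulin. 10,000 cells per well were dosed with serial dilutions in serum-free medium. Luminescence was read by CellTiter-Glo and IC50 taken from the dose-response curve. Each experiment was run three times (SD).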

Data set [4] is described as follows: Drug uptake in nucleus of human SKBR3 cells at 5 uM after 30 mins by DAPI staining based confocal microscopic method. Type of data set: ADME, cell-based. The note with it: sk-br-3, 0.5 h. An outline of the steps:
(§2)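 SKBR-3 cells were seeded for 24 h, then exposed to 5 μM at 37 °C for 30 min, 4 h or 24 h. Cells were PBS-washed, fixed in methanol at −20 °C for 5 min and mounted with DAPI.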

Data set [5] is described as follows: Antiproliferative activity against human BT474 cells after 48 hrs by CellTiter-Glo assay. In kind it is functional, cell-based. To be noted: BT-474, 48 h. In outline: as §1
Data set [6] can be described thus: Antiproliferative activity against human BT474 spheroids after 3 days by CellTiter-Glo assay. The note with it: BT-474, 72 h. In kind it is functional. An outline of the steps:
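They were treated at 0.001–10 μM for 3 days at 37 °C, with 1% SDS and 1% DMSO as controls. Viability was read by 3D CellTiter-Glo luminescence and IC50 taken from the log plot. Each experiment was run three times (SD).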
A general note: ATP-based viability assays read luminescence as a measure of living cells.

A short description of data set [7]: Antiproliferative activity against human Calu3 cells after 24 hrs by CellTiter-Glo assay. In kind it is functional, cell-based. The note with it: Calu-3, 24 h. An outline of the steps:
as §1

Data set [8] can be described thus: Antiproliferative activity against human Calu3 cells after 48 hrs by CellTiter-Glo assay. Type of data set: functional, cell-based. The note with it: Calu-3, 48 h. An outline of the steps:
as §1

A short description of data set [9]: Drug uptake in human MCF7 cells at 5 uM after 30 mins by DAPI staining based confocal microscopic method. Type of data set: ADME, cell-based. To be noted: mcf7, 0.5 h. An outline of the steps:
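MCF-7 cells were run like the SKBR-3 imaging: 37 °C for 30 min, 4 h or 24 h, methanol fixation at −20 °C, and DAPI mounting.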

The nature of data set [10]: Drug uptake in human SKBR3 cells at 5 uM after 24 hrs by DAPI staining based confocal microscopic method. Type of data set: ADME, cell-based. The note with it: sk-br-3, 24 h. In outline: (§3)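 SKBR-3 cells were seeded and treated 24 h later, then incubated at 37 °C for 30 min, 4 h or 24 h. Cells were fixed with methanol for 5 min at −20 °C and mounted in DAPI.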
Data set [11] in a line: Drug uptake in cytoplasm of human SKBR3 cells at 5 uM after 30 mins by DAPI staining based confocal microscopic method. In kind it is ADME, cell-based. To be noted: sk-br-3, 0.5 h. In outline: as §3
Data set [12] can be described thus: Drug uptake in nucleus of human SKBR3 cells at 5 uM after 4 hrs by DAPI staining based confocal microscopic method. In kind it is ADME, cell-based. The note with it: sk-br-3, 4 h. In outline:
as §2

For data set [13], the target named is T1, Receptor tyrosine-protein kinase erbB-2 (Homo sapiens, UniProt P04626). Put plainly: Binding affinity to HER2 domain-4 (unknown origin) by SPR assay.
Data set [14] is described as follows: Antiproliferative activity against human BT474 cells after 24 hrs by CellTiter-Glo assay. In kind it is functional, cell-based. The note with it: BT-474, 24 h. An outline of the steps: as §1
Data set [15] can be described thus: Cell cycle arrest in human BT474 cells assessed as G0/G1 phase accumulation at 1 uM incubated for 1 hr followed by 24 hrs incubation in drug free medium by propidium iodide staining based flow cytometry. In kind it is functional. To be noted: BT-474. In outline: (§4)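 About 2 × 10⁵ BT-474 cells were exposed to 1 μM for 1 h, then kept 24 h in drug-free, serum-free medium. Cells were fixed in 70% ethanol (2 h, −20 °C) and stained with 100 μg/mL RNase plus 40 μg/mL propidium iodide (4 °C, 30 min). DNA content was read on 10,000 cells by FACS. Experiments were done in triplicate.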

For data set [16], the target named is T1, Receptor tyrosine-protein kinase erbB-2. Put plainly: Binding affinity to HER2 extracellular domain (unknown origin) by SPR assay. For orientation: Surface plasmon resonance follows binding to a sensor surface in real time, without labels.
A short description of data set [17]: Cell cycle arrest in human BT474 cells assessed as G2/M phase accumulation at 1 uM incubated for 1 hr followed by 24 hrs incubation in drug free medium by propidium iodide staining based flow cytometry. The note with it: BT-474. Type of data set: functional. In outline:
as §4

Data set [18] can be described thus: Drug uptake in cytoplasm of human SKBR3 cells at 5 uM after 24 hrs by DAPI staining based confocal microscopic method. In kind it is ADME, cell-based. The note with it: sk-br-3, 24 h. In outline:
as §2

The nature of data set [19]: Drug uptake in cytoplasm of human SKBR3 cells at 5 uM after 4 hrs by DAPI staining based confocal microscopic method. Type of data set: ADME, cell-based. To be noted: sk-br-3, 4 h. An outline of the steps:
as §2

A short description of data set [20]: Antiproliferative activity against human MCF7 cells after 72 hrs by CellTiter-Glo assay. In kind it is functional, cell-based. The note with it: MCF7, 72 h. In outline: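 Cells were kept at 37 °C, 5% CO2. 10,000 cells per well were dosed with serial dilutions in serum-free medium. Luminescence was read by CellTiter-Glo and IC50 taken from the dose-response curve. Each experiment was run three times (SD).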

Data set [21] is described as follows: Drug uptake in human MCF7 cells at 5 uM after 24 hrs by DAPI staining based confocal microscopic method. To be noted: mcf7, 24 h. In kind it is ADME, cell-based.
Data set [22] can be described thus: Drug degradation in human SKBR3 cells at 50 uM after 4 hrs by HPLC method. Type of data set: ADME, cell-based, SK-BR-3. To be noted: read-out: Drug degradation. An outline of the steps:
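About 15,000 trypsinised SKBR-3 cells were resuspended with 50 μM (final) conjugate in serum-free medium at 37 °C, one sample per time point (0 min–48 h). Cells were lysed with chilled acetonitrile, sonicated and centrifuged, and the supernatant was cleaned on Sep-Pak. Intact-conjugate peak area was measured by C18 reversed-phase HPLC and expressed relative to time zero. Each time point was run in triplicate.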

T1 sequence (P04626 whole entry, the tested form may be a part): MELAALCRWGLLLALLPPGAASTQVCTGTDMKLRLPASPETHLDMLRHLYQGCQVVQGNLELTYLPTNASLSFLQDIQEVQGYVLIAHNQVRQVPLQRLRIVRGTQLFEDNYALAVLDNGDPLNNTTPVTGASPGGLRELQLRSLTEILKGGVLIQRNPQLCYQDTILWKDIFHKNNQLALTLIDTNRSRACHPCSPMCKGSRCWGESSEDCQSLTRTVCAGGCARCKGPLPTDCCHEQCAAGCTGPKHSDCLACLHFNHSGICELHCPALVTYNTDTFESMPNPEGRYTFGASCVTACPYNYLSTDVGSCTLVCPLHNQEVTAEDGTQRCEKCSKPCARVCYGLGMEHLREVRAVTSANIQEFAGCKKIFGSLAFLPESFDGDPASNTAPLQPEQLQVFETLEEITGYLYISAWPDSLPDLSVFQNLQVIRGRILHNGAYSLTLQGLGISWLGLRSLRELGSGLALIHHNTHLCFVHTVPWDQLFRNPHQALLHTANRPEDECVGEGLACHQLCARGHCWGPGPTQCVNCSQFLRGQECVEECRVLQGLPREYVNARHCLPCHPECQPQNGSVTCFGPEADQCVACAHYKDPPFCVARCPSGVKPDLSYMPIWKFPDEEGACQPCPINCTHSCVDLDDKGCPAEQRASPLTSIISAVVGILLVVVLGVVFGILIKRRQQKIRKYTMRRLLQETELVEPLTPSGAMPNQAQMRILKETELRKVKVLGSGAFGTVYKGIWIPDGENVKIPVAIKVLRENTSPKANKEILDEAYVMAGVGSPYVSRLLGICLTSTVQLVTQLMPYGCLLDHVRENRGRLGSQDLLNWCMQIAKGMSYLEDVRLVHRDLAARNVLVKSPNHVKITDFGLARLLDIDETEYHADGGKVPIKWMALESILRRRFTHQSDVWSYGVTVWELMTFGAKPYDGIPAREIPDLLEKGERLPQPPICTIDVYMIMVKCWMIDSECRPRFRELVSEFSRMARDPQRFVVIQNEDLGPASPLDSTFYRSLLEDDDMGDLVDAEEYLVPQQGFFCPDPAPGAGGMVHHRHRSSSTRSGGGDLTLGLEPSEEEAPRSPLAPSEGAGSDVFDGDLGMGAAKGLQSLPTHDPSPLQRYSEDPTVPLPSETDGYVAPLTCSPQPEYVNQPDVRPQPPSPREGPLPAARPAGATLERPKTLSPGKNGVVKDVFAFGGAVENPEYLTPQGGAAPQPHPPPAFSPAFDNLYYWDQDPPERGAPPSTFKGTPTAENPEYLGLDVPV

Regarding `COc1cccc2c1C(=O)c1c(O)c3c(c(O)c1C2=O)C[C@@](O)(C(=O)CO)C[C@@H]3O[C@H]1C[C@H](N)[C@H](O)[C@H](C)O1` [DOXORUBICIN], the IC50 – broadly, the midpoint of a concentration-inhibition curve – worked out at 0.034 µM in data set [1]; 0.15 µM in data set [3]; 0.041 µM in [5]; 0.18 µM in data set [6]; 0.27 µM in [7]; 0.11 µM in data set [8]. Further, the IC50 in data set [14] was 0.053 µM. For the same compound, in data set [2], the Activity worked out at 3.7%. For the same compound, the Drug uptake result in data set [4], in [9], in data set [10], in data set [11] and in [12] was “Active” in each case. In addition, in data set [13], the Kd (usually a measure of binding affinity in units of concentration) was 11000 µM.
As to `N=C(N)NCCC[C@H](N)C(=O)N[C@@H](CC(=O)N[C@@H](Cc1ccccc1)C(=O)O)c1cccc2ccccc12`, the Activity in data set [2] stood at 5.7%; in data set [15], 67%; in [17], 23.6%. The compound further displayed an IC50 in data set [3] greater than 50 µM. Also, the dissociation constant Kd in data set [16] worked out at 1 µM.
Regarding `COc1cccc2c1C(=O)c1c(O)c3c(c(O)c1C2=O)C[C@@](O)(C(=O)CO)C[C@@H]3O[C@H]1C[C@H](NC(=O)CCCC(=O)N[C@@H](CCCNC(=N)N)C(=O)N[C@@H](CC(=O)N[C@@H](Cc2ccccc2)C(=O)O)c2cccc3ccccc23)[C@H](O)[C@H](C)O1`, the Drug uptake entry in data set [18], in data set [4], in data set [19], in data set [12] and in data set [21] was “Active” throughout. The concentration for half-maximal inhibition (IC50) in data set [20] came out at 0.8 µM. The metabolised at 4 h, 50 µM in [22] is 50%.
